Results: ChEMBL document CHEMBL4813926, “Auyuittuqamides A-D, Cyclic Decapeptides from Sesquicillium microsporum RKAG 186 Isolated from Frobisher Bay Sediment” (J Nat Prod, 2021)
The source made the active and inactive calls. No cut-off for these calls is given here. Where a SMILES comes first, the peptide text is derived from it. [ ]: non-standard residue; d: D form. NMeF = CN[C@@H](Cc1ccccc1)C(=O)O; NMeT = CN[C@H](C(=O)O)[C@@H](C)O; NMeV = CN[C@H](C(=O)O)C(C)C

Assays:
Staphylococcus aureus = assay: Antimicrobial activity against methicillin-resistant Staphylococcus aureus ATCC 33591 up to 128 uM measured after 22 hrs by CLSI protocol based microbroth dilution assay; type: functional, organism-based; conditions: dose microM <=128, time 22.0 hrs
How it was run: (§1)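 CLSI broth microdilution in 96-well format. Growth inhibition was read as absorbance at 600 nm at time zero and after 22 h incubation at 37 °C.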

MCF7 = assay: Cytotoxicity against ER positive human MCF7 cells assessed as reduction in cell viability measured after 24 hrs by Alamar blue assay; type: functional, cell-based; conditions: MCF7, 24 h
How it was run: (§2)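 Cells in 96-well culture plates, in triplicate. Viability taken 24 h after treatment with Alamar Blue redox dye. Fluorescence read at 560/12 nm excitation and 590 nm emission, at time zero and 4 h after dye addition.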

Candida albicans = assay: Antifungal activity against Candida albicans ATCC 14035 up to 128 uM measured after 22 hrs by CLSI protocol based microbroth dilution assay; type: functional, organism-based; conditions: dose microM <=128, time 22.0 hrs
How it was run: (§3)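 96-well microbroth dilution run to CLSI standards. OD 600 nm read at time zero and at the end, after 22 h incubation at 37 °C, to give growth inhibition.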

Keratinocyte = assay: Cytotoxicity against human epidermal keratinocytes assessed as reduction in cell viability measured after 24 hrs by Alamar blue assay; type: cell-based; how it was run: as §2
[1] = Cytotoxicity against ER negative human HTB26 cells assessed as reduction in cell viability measured after 24 hrs by Alamar blue assay; type: functional, cell-based; conditions: HTB26, 24 h; how it was run: as §2
Pseudomonas aeruginosa = assay: Antimicrobial activity against Pseudomonas aeruginosa ATCC 14210 up to 128 uM measured after 22 hrs by CLSI protocol based microbroth dilution assay; type: functional, organism-based; conditions: dose microM <=128, time 22.0 hrs; how it was run: as §3
Staphylococcus warneri = assay: Antimicrobial activity against Staphylococcus warneri ATCC 17917 up to 128 uM measured after 22 hrs by CLSI protocol based microbroth dilution assay; type: functional, organism-based; conditions: dose microM <=128, time 22.0 hrs; how it was run: as §3
Enterococcus faecium = assay: Antimicrobial activity against vancomycin-resistant Enterococcus faecium EF379 up to 128 uM measured after 22 hrs by CLSI protocol based microbroth dilution assay; type: functional, organism-based; conditions: dose microM <=128, time 22.0 hrs; how it was run: as §1

| SMILES | Activity (Staphylococcus aureus) | IC50 (MCF7) | Activity (Candida albicans) | IC50 (Keratinocyte) | IC50 [1] | Activity (Pseudomonas aeruginosa) | Activity (Staphylococcus warneri) | Activity (Enterococcus faecium) |
| --- | --- | --- | --- | --- | --- | --- | --- | --- |
| CC[C@@H](C)[C@@H]1NC(=O)CNC(=O)[C@H](Cc2ccccc2)N(C)C(=O)[C@H](C(C)C)NC(=O)[C@H]([C@@H](C)O)N(C)C(=O)[C@H](CC(C)C)NC(=O)CNC(=O)[C@H](C(C)C)N(C)C(=O)[C@H](C(C)C)NC(=O)[C@H](CO)NC1=O | inactive | > 10 µM | inactive | > 10 µM | > 10 µM | inactive | inactive | inactive |
| CC[C@H](C)[C@@H]1NC(=O)CNC(=O)[C@H](Cc2ccccc2)N(C)C(=O)[C@H]([C@@H](C)CC)NC(=O)[C@H]([C@@H](C)O)N(C)C(=O)[C@H](CC(C)C)NC(=O)CNC(=O)[C@H](C(C)C)N(C)C(=O)[C@H]([C@@H](C)CC)NC(=O)[C@H](CO)NC1=O (cyclo(GISI[NMeV]GL[NMeT]I[NMeF])) | inactive | > 10 µM | inactive | > 10 µM | > 10 µM | inactive | inactive | inactive |
| CC[C@H](C)[C@@H]1NC(=O)CNC(=O)[C@H](Cc2ccccc2)N(C)C(=O)[C@H]([C@@H](C)CC)NC(=O)[C@H]([C@@H](C)O)N(C)C(=O)[C@H](CC(C)C)NC(=O)CNC(=O)[C@H](C(C)C)N(C)C(=O)[C@H](C(C)C)NC(=O)[C@H](CO)NC1=O (cyclo(GISV[NMeV]GL[NMeT]I[NMeF])) | inactive | > 10 µM | inactive | > 10 µM | > 10 µM | inactive | inactive | inactive |
| CC(C)C[C@@H]1NC(=O)CNC(=O)[C@H](C(C)C)N(C)C(=O)[C@H](C(C)C)NC(=O)[C@H](CO)NC(=O)[C@H](C(C)C)NC(=O)CNC(=O)[C@H](Cc2ccccc2)N(C)C(=O)[C@H](C(C)C)NC(=O)[C@H]([C@@H](C)O)N(C)C1=O (cyclo(GL[NMeT]V[NMeF]GVSV[NMeV])) | inactive | > 10 µM | inactive | > 10 µM | > 10 µM | inactive | inactive | inactive |
